Experimental data: ChEMBL document CHEMBL3352743, “Chemically accessible hsp90 inhibitor that does not induce a heat shock response” (ACS Med Chem Lett, 2014)
≈ marks a conversion by molar mass, not a printed value. Calls of active or inactive are those of the source. No cut-off for these calls is given here. Peptide text beside a SMILES is read from it.

Experiments:
[1] = Cytotoxicity against human HCT116 cells after 72 hrs by CCK8 assay; type: functional, cell-based; conditions: HCT-116, 72 h
[2] = Cytotoxicity against human MIAPaCa2 cells after 72 hrs by CCK8 assay; type: functional, cell-based; conditions: MIA PaCa-2, 72 h
[3] = molecular target: Heat shock protein HSP 90-beta (Oryctolagus cuniculus) (UniProt P30947); assay: Inhibition of HSP90 in rabbit reticulocyte lysates at 5 uM pre-incubated for 2 hrs by firefly luciferase protein re-folding assay
[4] = Solubility in 80% EtOH/20% water; type: physicochemical
[5] = molecular target: Heat shock protein HSP 90-beta (Homo sapiens) (UniProt P08238); assay: Binding affinity to HSP90 in human HCT116 cells by coomassie blue staining and Western blotting based pull down assay; type: cell-based; conditions: HCT-116
Outline: (§1)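 Biotin-tagged analogue (0.1 mg) incubated in HCT-116 or MiaPaCa-2 cell lysate, then recovered on NeutrAvidin beads. Bound proteins eluted in sample buffer, visualized by Coomassie stain or Western blot, and identified by nano-LC/MS/MS. Image representative of 3 independent assays.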

[6] = molecular target: Heat shock protein HSP 90-beta (Homo sapiens) (UniProt P08238); assay: Binding affinity to HSP90 in human MIAPaCa2 cells by coomassie blue staining and Western blotting based pull down assay; type: cell-based; conditions: MIA PaCa-2; outline: as §1
[7] = tested on: MIA PaCa-2; assay: Induction of apoptosis in human MIAPaCa2 cells assessed as caspase 3/7 activation at 1000 nM after 24 hrs by luminometry; type: functional
[8] = Induction of heat shock response in human MIAPaCa2 cells assessed as HSP27 protein expression at IC50 level by western blotting method relative to untreated control; type: cell-based; conditions: mia paca-2
Outline: (§2)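 MiaPaCa-2 cells, run alongside HCT-116, treated with compound at the line's level and also at 10-fold above it. Western blotting measured HSF1, hsp90, hsp70, hsp40 and hsp27 protein levels, quantified as fold change versus untreated control.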

[9] = molecular target: Heat shock protein HSP 90-beta (Oryctolagus cuniculus) (UniProt P30947); conditions: 100 nM
[10] = Induction of heat shock response in human HCT116 cells assessed as HSP27 protein expression at IC50 level by western blotting method relative to untreated control; type: cell-based; conditions: hct-116
[11] = Induction of heat shock response in human HCT116 cells assessed as HSP70 protein expression at IC50 level by western blotting method relative to untreated control; type: cell-based; conditions: hct-116
[12] = Induction of heat shock response in human MIAPaCa2 cells assessed as HSP70 protein expression at IC50 level by western blotting method relative to untreated control; type: cell-based; conditions: mia paca-2
[13] = Induction of heat shock response in human MIAPaCa2 cells assessed as HSP40 protein expression at IC50 level by western blotting method relative to untreated control; type: cell-based; conditions: mia paca-2
[14] = tested on: HCT-116; assay: Induction of apoptosis in human HCT116 cells assessed as caspase 3/7 activation at 1000 nM after 24 hrs by luminometry; type: functional
[15] = Induction of heat shock response in human MIAPaCa2 cells assessed as HSF1 protein expression at IC50 level by western blotting method relative to untreated control; type: cell-based; conditions: mia paca-2
[16] = tested on: HCT-116; assay: Induction of apoptosis in human HCT116 cells at 1000 nM after 24 hrs by annexin V and 7-AAD staining based flow cytometry; type: functional
[17] = Induction of heat shock response in human HCT116 cells assessed as HSP90 protein expression at IC50 level by western blotting method relative to untreated control; type: cell-based; conditions: hct-116
[18] = Induction of heat shock response in human MIAPaCa2 cells assessed as HSP90 protein expression at IC50 level by western blotting method relative to untreated control; type: cell-based; conditions: mia paca-2; outline: as §2
[19] = Induction of heat shock response in human HCT116 cells assessed as HSF1 protein expression at IC50 level by western blotting method relative to untreated control; type: cell-based; conditions: hct-116
[20] = Induction of heat shock response in human HCT116 cells assessed as HSP40 protein expression at IC50 level by western blotting method relative to untreated control; type: cell-based; conditions: hct-116
[21] = Reduction in HSP90 protein expression in human MIAPaCa2 cells at 50 uM by western blotting method relative to untreated control; type: functional, cell-based; conditions: MIA PaCa-2
[22] = Reduction in HSP27 protein expression in human HCT116 cells at IC50 level by western blotting method; type: functional, cell-based; conditions: HCT-116
[23] = Reduction in HSP27 protein expression in human HCT116 cells at 50 uM by western blotting method relative to untreated control; type: functional, cell-based; conditions: HCT-116
[24] = Reduction in HSP90 protein expression in human MIAPaCa2 cells at IC50 level by western blotting method; type: functional, cell-based; conditions: MIA PaCa-2
[25] = Reduction in HSF1 protein expression in human HCT116 cells at 50 uM by western blotting method relative to untreated control; type: functional, cell-based; conditions: HCT-116
[26] = tested on: HCT-116; assay: Induction of cell cycle arrest in human HCT116 cells assessed as accumulation at G0/G1 phase at 5 uM after 24 hrs by propidium iodide staining based cytometry; type: functional
[27] = Reduction in HSP40 protein expression in human HCT116 cells at 50 uM by western blotting method relative to untreated control; type: functional, cell-based; conditions: HCT-116
[28] = Reduction in HSP90 protein expression in human HCT116 cells at IC50 level by western blotting method; type: functional, cell-based; conditions: HCT-116
[29] = Reduction in HSP27 protein expression in human MIAPaCa2 cells at 50 uM by western blotting method relative to untreated control; type: functional, cell-based; conditions: MIA PaCa-2
[30] = Reduction in HSF1 protein expression in human HCT116 cells at IC50 level by western blotting method; type: functional, cell-based; conditions: HCT-116
[31] = molecular target: Heat shock protein HSP 90-beta (Oryctolagus cuniculus) (UniProt P30947); assay: Inhibition of HSP90 in rabbit reticulocyte lysates at 5 uM […] by firefly luciferase protein re-folding assay; conditions: in the assay text read “2 hrs” for “5 hrs”
Outline: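 Denatured firefly luciferase incubated for 2 h in rabbit reticulocyte lysate pretreated with compound. Refolding read as luciferase activity relative to control. Mean ± SEM, n = 3.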

[32] = Reduction in HSP70 protein expression in human MIAPaCa2 cells at IC50 level by western blotting method; type: functional, cell-based; conditions: MIA PaCa-2
[33] = Reduction in HSP40 protein expression in human MIAPaCa2 cells at 50 uM by western blotting method relative to untreated control; type: functional, cell-based; conditions: MIA PaCa-2
[34] = Reduction in HSP40 protein expression in human HCT116 cells at IC50 level by western blotting method; type: functional, cell-based; conditions: HCT-116
[35] = Reduction in HSP90 protein expression in human HCT116 cells at 50 uM by western blotting method relative to untreated control; type: functional, cell-based; conditions: HCT-116
[36] = Reduction in HSP70 protein expression in human MIAPaCa2 cells at 50 uM by western blotting method relative to untreated control; type: functional, cell-based; conditions: MIA PaCa-2
[37] = tested on: HCT-116; assay: Induction of apoptosis in human HCT116 cells at 50 uM after 24 hrs by annexin V and 7-AAD staining based flow cytometry; type: functional
[38] = Reduction in HSF1 protein expression in human MIAPaCa2 cells at IC50 level by western blotting method; type: functional, cell-based; conditions: MIA PaCa-2
[39] = Reduction in HSP40 protein expression in human MIAPaCa2 cells at IC50 level by western blotting method; type: functional, cell-based; conditions: MIA PaCa-2
[40] = Reduction in HSP27 protein expression in human MIAPaCa2 cells at IC50 level by western blotting method; type: functional, cell-based; conditions: MIA PaCa-2
[41] = Reduction in HSP70 protein expression in human HCT116 cells at IC50 level by western blotting method; type: functional, cell-based; conditions: HCT-116
[42] = Reduction in HSF1 protein expression in human MIAPaCa2 cells at 50 uM by western blotting method relative to untreated control; type: functional, cell-based; conditions: MIA PaCa-2
[43] = tested on: HCT-116; assay: Induction of apoptosis in human HCT116 cells assessed as caspase 3/7 activation at 50 uM after 24 hrs by luminometry; type: functional
[44] = tested on: MIA PaCa-2; assay: Induction of cell cycle arrest in human MIAPaCa2 cells assessed as accumulation at G0/G1 phase at 5 uM after 24 hrs by propidium iodide staining based cytometry; type: functional
[45] = Reduction in HSP70 protein expression in human HCT116 cells at 50 uM by western blotting method relative to untreated control; type: functional, cell-based; conditions: HCT-116
[46] = tested on: MIA PaCa-2; assay: Induction of apoptosis in human MIAPaCa2 cells assessed as caspase 3/7 activation at 50 uM after 24 hrs by luminometry; type: functional
[47] = 80% EtOH/20% water, read-out: solubility

Chain of Heat shock protein HSP 90-beta (Oryctolagus cuniculus) (P30947 whole entry): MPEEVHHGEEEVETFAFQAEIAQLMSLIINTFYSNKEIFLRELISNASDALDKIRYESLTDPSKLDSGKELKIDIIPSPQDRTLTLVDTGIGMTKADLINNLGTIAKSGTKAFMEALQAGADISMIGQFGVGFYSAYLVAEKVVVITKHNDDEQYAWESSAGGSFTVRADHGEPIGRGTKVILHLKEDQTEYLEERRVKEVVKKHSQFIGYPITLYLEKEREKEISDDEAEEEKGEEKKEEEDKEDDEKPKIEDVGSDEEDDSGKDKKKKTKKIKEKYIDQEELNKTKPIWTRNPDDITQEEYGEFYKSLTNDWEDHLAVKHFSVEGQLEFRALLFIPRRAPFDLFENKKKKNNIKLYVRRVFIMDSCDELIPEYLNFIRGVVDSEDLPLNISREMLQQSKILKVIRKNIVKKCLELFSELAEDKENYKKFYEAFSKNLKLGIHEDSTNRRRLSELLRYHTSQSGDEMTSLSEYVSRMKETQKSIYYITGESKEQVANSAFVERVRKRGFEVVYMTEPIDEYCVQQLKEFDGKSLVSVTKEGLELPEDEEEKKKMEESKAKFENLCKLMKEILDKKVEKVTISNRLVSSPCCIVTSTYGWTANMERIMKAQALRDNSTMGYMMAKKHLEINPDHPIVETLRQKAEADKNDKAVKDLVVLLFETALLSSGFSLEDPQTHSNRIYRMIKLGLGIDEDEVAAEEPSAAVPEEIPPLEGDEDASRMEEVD
Chain of Heat shock protein HSP 90-beta (Homo sapiens) (P08238 whole entry): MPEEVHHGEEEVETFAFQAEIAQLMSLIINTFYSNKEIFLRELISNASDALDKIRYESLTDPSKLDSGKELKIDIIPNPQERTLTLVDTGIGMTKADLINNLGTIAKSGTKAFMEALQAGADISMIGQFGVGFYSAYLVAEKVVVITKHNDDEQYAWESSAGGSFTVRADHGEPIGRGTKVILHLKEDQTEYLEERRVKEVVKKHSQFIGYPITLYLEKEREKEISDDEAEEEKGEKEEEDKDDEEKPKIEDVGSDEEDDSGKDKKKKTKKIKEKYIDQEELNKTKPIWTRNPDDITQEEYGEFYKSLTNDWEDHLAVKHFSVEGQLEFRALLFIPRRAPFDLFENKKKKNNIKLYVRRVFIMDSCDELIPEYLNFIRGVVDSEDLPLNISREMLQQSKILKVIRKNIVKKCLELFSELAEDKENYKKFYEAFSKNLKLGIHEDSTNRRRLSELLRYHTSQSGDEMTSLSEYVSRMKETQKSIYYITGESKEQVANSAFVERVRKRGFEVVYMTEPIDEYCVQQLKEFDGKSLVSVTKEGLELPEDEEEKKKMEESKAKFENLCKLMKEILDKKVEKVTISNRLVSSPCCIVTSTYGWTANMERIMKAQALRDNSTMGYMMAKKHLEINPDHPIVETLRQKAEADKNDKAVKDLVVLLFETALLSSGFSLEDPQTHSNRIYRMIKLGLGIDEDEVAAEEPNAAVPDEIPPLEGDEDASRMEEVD

Compound: CC(C)C[C@@H]1NC(=O)[C@H](C(C)C)N(C)C(=O)[C@@H](CC(C)C)NC(=O)[C@@H](Cc2ccccc2)NC(=O)[C@@H]([C@H](OCc2ccccc2)c2ccccc2)NC1=O (HELM PEPTIDE1{L.[O=C([C@H](N[*:1])[C@H](OCc1ccccc1)c1ccccc1)[*:2]].[dF].[dL].[meV]}$PEPTIDE1,PEPTIDE1,1:R1-5:R2$$$V2.0)
- IC50 [1]: 7.4 µM
- IC50 [2]: 7.8 µM
- inhibition [3]: 25%
- solubility [4, 47]: 5200 µg/mL (≈ 7030 µM)

Compound: CC(C)C[C@@H]1NC(=O)[C@H](C(C)C)N(C)C(=O)[C@@H](CC(C)C)NC(=O)[C@@H](Cc2c[nH]c3ccccc23)NC(=O)[C@@H](C(c2ccccc2)c2ccccc2)NC1=O
- IC50 [1]: 3.9 µM
- IC50 [2]: 4.5 µM
- solubility [4, 47]: 1900 µg/mL (≈ 2540 µM)

Compound: CC(C)C[C@H]1NC(=O)[C@@H](Cc2cscn2)NC(=O)[C@@H](C(c2ccccc2)c2ccccc2)NC(=O)[C@H](CCCCNC(=O)CCOCCOCCOCCOCCNC(=O)CCCC[C@@H]2SC[C@@H]3NC(=O)N[C@@H]32)NC(=O)[C@H](C(C)C)N(C)C1=O
- Activity [5]: Active
- Activity [6]: Active

Compound: C=CCNC1=C2C[C@@H](C)C[C@H](OC)[C@H](O)[C@@H](C)/C=C(\C)[C@H](OC(N)=O)[C@@H](OC)/C=C\C=C(/C)C(=O)NC(=CC1=O)C2=O [TANESPIMYCIN]
- fold change (FC) [7]: 2
- fold change (FC) [8]: 2
- inhibition [9]: 17%
- fold change (FC) [10]: 2
- fold change (FC) [11]: 2
- fold change (FC) [12]: 2
- fold change (FC) [13]: 2
- fold change (FC) [14]: 2
- fold change (FC) [15]: 2
- Activity [16]: 25%
- fold change (FC) [17]: 2
- fold change (FC) [18]: 2
- fold change (FC) [19]: 2
- fold change (FC) [20]: 2

Compound: CC(C)C[C@@H]1NC(=O)[C@H](C(C)C)N(C)C(=O)[C@@H](CC(C)C)NC(=O)[C@@H](Cc2ccccc2)NC(=O)[C@@H](C(c2ccccc2)c2ccccc2)NC1=O
- IC50 [1]: 7.6 µM
- IC50 [2]: 12.8 µM
- solubility [4, 47]: 2100 µg/mL (≈ 2960 µM)

Compound: COc1ccc(C[C@H]2NC(=O)[C@@H](C(c3ccccc3)c3ccccc3)NC(=O)[C@H](CC(C)C)NC(=O)[C@H](C(C)C)N(C)C(=O)[C@@H](CC(C)C)NC2=O)cc1
- IC50 [1]: 5.1 µM
- IC50 [2]: 4.4 µM
- solubility [4, 47]: 1500 µg/mL (≈ 2030 µM)

Compound: CC(C)C[C@@H]1NC(=O)[C@H](C(C)C)N(C)C(=O)[C@@H](CC(C)C)NC(=O)[C@@H](Cc2cscn2)NC(=O)[C@@H](C(c2ccccc2)c2ccccc2)NC1=O (HELM PEPTIDE1{L.[O=C([C@H](N[*:1])C(c1ccccc1)c1ccccc1)[*:2]].[O=C([C@@H](Cc1cscn1)N[*:1])[*:2]].[dL].[meV]}$PEPTIDE1,PEPTIDE1,1:R1-5:R2$$$V2.0)
- fold change (FC) [21]: 2
- inhibition [22]: Active
- fold change (FC) [23]: 2
- IC50 [1]: 5 µM
- inhibition [24]: Active
- fold change (FC) [25]: 2
- Activity [26]: Active
- IC50 [2]: 5.5 µM
- fold change (FC) [27]: 2
- inhibition [28]: Active
- fold change (FC) [29]: 2
- inhibition [30]: Active
- inhibition [31]: 42%
- inhibition [32]: Active
- fold change (FC) [33]: 2
- inhibition [34]: Active
- fold change (FC) [35]: 2
- fold change (FC) [36]: 2
- Activity [37]: 75%
- inhibition [38]: Active
- inhibition [39]: Active
- inhibition [40]: Active
- inhibition [41]: Active
- fold change (FC) [42]: 2
- fold change (FC) [43]: 4
- Activity [44]: Active
- solubility ([4]; buffer): 9500 µg/mL (≈ 13300 µM)
- fold change (FC) [45]: 2
- fold change (FC) [46]: 4

Compound: CC(C)C[C@@H]1NC(=O)[C@H](C(C)C)N(C)C(=O)[C@@H](CC(C)C)NC(=O)[C@@H](Cc2ccncc2)NC(=O)[C@@H](C(c2ccccc2)c2ccccc2)NC1=O
- IC50 [1]: 15.7 µM
- IC50 [2]: 18.5 µM

Compound: CC(C)C[C@@H]1NC(=O)[C@H](C(C)C)N(C)C(=O)[C@@H](CC(C)C)NC(=O)[C@@H](Cc2cccnc2)NC(=O)[C@@H](C(c2ccccc2)c2ccccc2)NC1=O
- IC50 [1]: 20.8 µM
- IC50 [2]: 23 µM

Compound: CC(C)C[C@@H]1NC(=O)[C@H](C(C)C)N(C)C(=O)[C@@H](CC(C)C)NC(=O)[C@@H](Cc2ccccn2)NC(=O)[C@@H](C(c2ccccc2)c2ccccc2)NC1=O
- IC50 [1]: 18.1 µM
- IC50 [2]: 23.6 µM
